The record followed here is ChEMBL document CHEMBL1932934, “Cyclosulfamide-based derivatives as inhibitors of noroviruses” (Eur J Med Chem, 2012).

A value given as a limit tells only on which side of the number the result lay.

One series concerns Norovirus. Description: Antiviral activity against Norovirus infected in human HG23 cells assessed as inhibition of viral replication after 24 hrs by quantitative RT-PCR analysis. It is filed as functional. The settings on record: HG23, 24 h, read-out: ED50 (the source's name).
A short description of series [1]: Cytotoxicity against human HG23 cells after 48 hrs. It is filed as cell-based. The conditions noted are these: read-out: TD50. The method, boiled down:
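Cytotoxicity in Norwalk virus replicon-harboring HG23 cells exposed to compound for 48 hr, measured with a commercial cell cytotoxicity assay kit. The median toxic dose (TD50) was calculated from the readout.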

Series [2] in a line: Therapeutic index, ratio of TD50 for human HG23 cells to ED50 for Norovirus infected in human HG23 cells. The settings on record: read-out: Ratio TD50/ED50. Format: cell-based. The method, boiled down:
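Index computed as TD50 divided by ED50, both in NV replicon-harboring HG23 cells. TD50 came from a cytotoxicity assay kit after 48 hr of treatment.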

For the molecule `O=C(O)C1CCN(C(=O)CN2CCN(Cc3cccc(Oc4ccccc4)c3)S2(=O)=O)CC1`, the EC50 in the series on Norovirus is above 10 µM. The CC50 at 48 h in series [1] is 80.5 µM.

`O=S1(=O)N(CCN2CCOCC2)CCN1Cc1cccc(Oc2ccccc2)c1`: the EC50 in the series with Norovirus worked out at 5.2 µM. Moreover, the CC50 at 48 h in series [1] is 95.4 µM.

As to `O=S1(=O)N(CCN2CCN(Cc3ccccc3)CC2)CCN1Cc1cccc(Oc2ccccc2)c1`, in the series with Norovirus, the EC50 came out at 4.1 µM. The CC50 at 48 h in series [1] came out at 11.4 µM. Moreover, the selectivity ratio in series [2] is below 10.

As for `COC(=O)C1CCN(CCN2CCN(Cc3cccc(Oc4ccccc4)c3)S2(=O)=O)CC1`, the EC50 with Norovirus amounted to 5.5 µM. Further, the CC50 at 48 h in series [1] came out at 180 µM.

For the molecule `O=S1(=O)N(CCN2CCN(CCN3CCN(Cc4cccc(Oc5ccccc5)c4)S3(=O)=O)CC2)CCN1Cc1cccc(Oc2ccccc2)c1`, in the series with Norovirus, the EC50 turned out to be 0.4 µM. In series [1], the CC50 at 48 h was found to be 5.1 µM.

Turning to `O=C(c1ccc(F)cc1)N1CCN(CCN2CCN(Cc3cccc(Oc4ccccc4)c3)S2(=O)=O)CC1`, the EC50 with Norovirus came to 9.7 µM. The CC50 at 48 h in series [1] was found to be 80.8 µM. In addition, in series [2], the selectivity ratio was below 10.

With `O=C(c1ccc(Cl)cc1)N1CCN(CCN2CCN(Cc3cccc(Oc4ccccc4)c3)S2(=O)=O)CC1`, in the series with Norovirus, the EC50 stood at 7.4 µM. In series [1], the CC50 at 48 h was determined as 35.3 µM. The selectivity ratio in series [2] was below 10.

For `CCN1CCN(C(=O)CN2CCN(Cc3cccc(Oc4ccccc4)c3)S2(=O)=O)CC1`, the EC50 with Norovirus amounted to 5.5 µM. Further, the CC50 at 48 h in series [1] worked out at 120 µM. Moreover, the selectivity ratio in series [2] amounted to 24.

In the case of `COC(=O)C1CCN(C(=O)CN2CCN(Cc3cccc(Oc4ccccc4)c3)S2(=O)=O)CC1`, in the series on Norovirus, the EC50 is 4.2 µM. Besides, the CC50 at 48 h in series [1] was determined as 156 µM. The selectivity ratio in series [2] came out at 39.

Turning to `CS(=O)(=O)N1CCN(CCN2CCN(Cc3cccc(Oc4ccccc4)c3)S2(=O)=O)CC1`, in the series on Norovirus, the EC50 worked out at 3.2 µM. Also, the CC50 at 48 h in series [1] is 12.2 µM. Further, the selectivity ratio in series [2] is below 10.

As to `CCOC(=O)N1CCN(CCN2CCN(Cc3cccc(Oc4ccccc4)c3)S2(=O)=O)CC1`, in the series with Norovirus, the EC50 stood at 5.8 µM. In addition, in series [1], the CC50 at 48 h worked out at 13.5 µM. Also, in series [2], the selectivity ratio is below 10.

Take `O=C(c1cccc(Oc2ccccc2)c1)N1CCN(CCN2CCN(Cc3cccc(Oc4ccccc4)c3)S2(=O)=O)CC1`: the EC50 with Norovirus is 6.2 µM. In series [1], the CC50 at 48 h turned out to be 32.9 µM. Further, in series [2], the selectivity ratio is below 10.

Regarding `O=S1(=O)N(CCN2CCCCC2)CCN1Cc1cccc(Oc2ccccc2)c1`, in the series with Norovirus, the EC50 amounted to 4.7 µM. For the same molecule, the CC50 at 48 h in series [1] amounted to 12.3 µM.

Consider `O=S(=O)(Cc1ccccc1)N1CCN(CCN2CCN(Cc3cccc(Oc4ccccc4)c3)S2(=O)=O)CC1`, for which the EC50 in the series on Norovirus turned out to be 5.3 µM. Further, the CC50 at 48 h in series [1] stood at 9.3 µM. For the same molecule, in series [2], the selectivity ratio was below 10.

In the case of `O=C(O)C1CCN(CCN2CCN(Cc3cccc(Oc4ccccc4)c3)S2(=O)=O)CC1`, in the series with Norovirus, the EC50 was determined as 9.1 µM. Further, in series [1], the CC50 at 48 h is 210 µM.

Take `O=S1(=O)N(CCN2CCNCC2)CCN1Cc1cccc(Oc2ccccc2)c1`: in the series with Norovirus, the EC50 was determined as 5.3 µM. For the same molecule, the CC50 at 48 h in series [1] came out at 14.6 µM. Also, the selectivity ratio in series [2] is below 10.

As to `O=S1(=O)N(CCN2CCN(Cc3cccc(Oc4ccccc4)c3)S2(=O)=O)CCN1Cc1cccc(Oc2ccccc2)c1`, the EC50 in the series with Norovirus worked out at 1.5 µM. Also, in series [1], the CC50 at 48 h came to 8.5 µM.

For `CCCCS(=O)(=O)N1CCN(CCN2CCN(Cc3cccc(Oc4ccccc4)c3)S2(=O)=O)CC1`, the EC50 in the series on Norovirus was 3.4 µM. For the same molecule, the CC50 at 48 h in series [1] was 11.1 µM. In addition, the selectivity ratio in series [2] is below 10.
